Laboratory results reported in ChEMBL document CHEMBL1153117, “Synthesis of substituted aryloxy alkyl and aryloxy aryl alkyl imidazoles as antileishmanial agents” (Bioorg Med Chem Lett, 2010).
Values after ≈ are worked out from the molar mass of the structure shown.

Assays:
Leishmania donovani [1] = experiment: Antileishmanial activity against Leishmania donovani infected in hamster assessed inhibition of parasite growth at 20 mg/kg; format: functional, organism-based; design: dose 20 mg/kg
J774.A1 = experiment: (§1) Selectivity index, ratio of CC50 for mouse J774A1 cells to IC50 for Leishmania donovani amastigotes; format: functional
How it was run: (§2)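 Computed as CC50 in the J-774-A-1 macrophage MTT assay divided by anti-amastigote IC50. The IC50 came from a four-parameter Hill fit of the concentration–response curve.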

Leishmania donovani [2] = experiment: Antileishmanial activity against Leishmania donovani amastigotes; format: functional, organism-based
How it was run: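 Intracellular L. donovani amastigotes tested in vitro, with sodium stibogluconate, pentamidine and amphotericin B as controls. IC50 (µg/mL) was obtained by nonlinear regression of the concentration–response curve using the four-parameter Hill equation.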

Leishmania donovani [3] = experiment: Antileishmanial activity against Leishmania donovani promastigotes at 10 ug/mL; format: functional
How it was run: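 L. donovani promastigotes exposed in vitro to 10 µg/mL. Result expressed as percent inhibition.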

[4] = Cytotoxicity against mouse J774A1 cells by MTT assay; format: cell-based, J774.A1
How it was run: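 Mouse macrophage line J-774-A-1 tested for cytotoxicity. Viability was read by MTT assay. CC50 (µg/mL) was estimated by the Huber and Koella method.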

[5] = as §1; format: functional, J774.A1; how it was run: as §2
Leishmania donovani [6] = experiment: Antileishmanial activity against Leishmania donovani infected in hamster assessed inhibition of parasite growth at 40 mg/kg; format: functional
Leishmania donovani [7] = experiment: Antileishmanial activity against Leishmania donovani infected in hamster assessed inhibition of parasite growth at 50 mg/kg, ip for 10 days; format: functional; conditions: 240 h, route intraperitoneal
How it was run: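 Hamster model (Mesocricetus auratus) infected with L. donovani. Dosed intraperitoneally at 50 mg/kg × 10. Read-out was percent inhibition of parasite growth.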

Leishmania donovani [8] = experiment: Antileishmanial activity against Leishmania donovani promastigotes; format: functional, organism-based
Leishmania donovani [9] = experiment: Antileishmanial activity against Leishmania donovani infected in hamster assessed inhibition of parasite growth at 8 mg/kg, iv for 5 days; format: functional; conditions: 120 h
[10] = Leishmania donovani, read-out: IC50

| Compound | inhibition (Leishmania donovani [1]) | Ratio CC50/IC50 (J774.A1) | IC50 (Leishmania donovani [2]; [10]) | inhibition at 10 µg/mL (Leishmania donovani [3]) | CC50 [4] | Ratio CC50/IC50 [5] | inhibition in vivo at 40 mg/kg (Leishmania donovani [6]) | IC50 (Leishmania donovani [2]) | inhibition in vivo at 50 mg/kg (Leishmania donovani [7]) | IC50 (Leishmania donovani [8]) | inhibition in vivo at 8 mg/kg (Leishmania donovani [9]) |
| --- | --- | --- | --- | --- | --- | --- | --- | --- | --- | --- | --- |
| sodium stibogluconate | 84.1% | 6.38 |  |  |  |  |  |  |  |  |  |
| CC(CCn1ccnc1)Oc1ccc([N+](=O)[O-])cc1C(F)(F)F (stereo unspecified) |  |  | 9.97 µg/mL (≈ 30.3 µM) | 100% | 7.73 µg/mL (≈ 23.5 µM) | 0.97 |  |  |  |  |  |
| N=C(N)c1ccc(OCCCCCOc2ccc(C(=N)N)cc2)cc1 [PENTAMIDINE] |  |  | 12.1 µg/mL (≈ 35.6 µM) |  |  |  | 92% |  |  |  |  |
| CC(CCn1ccnc1)Oc1ccc([N+](=O)[O-])cc1 (stereo unspecified) |  |  |  | 100% | 24.1 µg/mL (≈ 92.2 µM) |  |  | Not Active |  |  |  |
| C[C@@H](Cn1ccnc1)[C@@H](Oc1ccccc1[N+](=O)[O-])c1ccccc1 (relative stereo) |  |  | 2.27 µg/mL (≈ 6.73 µM) | 95% | 22.1 µg/mL (≈ 65.7 µM) | 9.75 |  |  |  |  |  |
| FC(F)(F)c1ccc(OC(CCn2ccnc2)c2ccccc2)cc1 (stereo unspecified) |  |  | 0.47 µg/mL (≈ 1.36 µM) | 100% | 17.2 µg/mL (≈ 49.8 µM) | 36.68 |  |  | 60% |  |  |
| C[C@@H]1[C@H](O)[C@@H](C)/C=C/C=C/C=C/C=C/C=C/C=C/C=C/[C@H](O[C@@H]2O[C@H](C)[C@@H](O)[C@H](N)[C@@H]2O)C[C@@H]2O[C@](O)(C[C@@H](O)C[C@@H](O)[C@H](O)CC[C@@H](O)C[C@@H](O)CC(=O)O[C@H]1C)C[C@H](O)[C@H]2C(=O)O [AMPHOTERICIN B] |  |  | 0.05 µg/mL (≈ 0.0541 µM) |  | 7.24 µg/mL (≈ 7.83 µM) | 144.8 |  |  |  | 8 ng/mL (≈ 0.00866 µM) | 92.2% |
| O=[N+]([O-])c1ccc(OC(CCn2ccnc2)c2ccccc2)c(F)c1 (stereo unspecified) |  |  | 2.83 µg/mL (≈ 8.29 µM) | 96.3% | 25.1 µg/mL (≈ 73.5 µM) | 8.86 |  |  |  |  |  |
| FC(F)(F)c1ccc(OC(Cn2ccnc2)c2ccccc2)cc1 (stereo unspecified) |  |  | 2.05 µg/mL (≈ 6.17 µM) | 98.6% | 28.4 µg/mL (≈ 85.6 µM) | 13.85 |  |  | 46% |  |  |
| O=[N+]([O-])c1ccccc1OC(COc1ccccc1)Cn1ccnc1 (stereo unspecified) |  |  | 4.82 µg/mL (≈ 14.2 µM) | 95.5% | 36.2 µg/mL (≈ 107 µM) | 7.51 |  |  |  |  |  |
| O=[N+]([O-])c1ccc(OC(Cn2ccnc2)c2ccccc2)cc1 (stereo unspecified) |  |  | 3.71 µg/mL (≈ 12 µM) | 95.5% | 25.2 µg/mL (≈ 81.5 µM) | 6.79 |  |  |  |  |  |
| O=[N+]([O-])c1ccc(OC(COc2ccccc2)Cn2ccnc2)cc1 (stereo unspecified) |  |  | 5.62 µg/mL (≈ 16.6 µM) | 93.8% | 28.1 µg/mL (≈ 82.9 µM) | 5 |  |  |  |  |  |
| CC(CCn1ccnc1)Oc1ccc(C(F)(F)F)cc1 (stereo unspecified) |  |  | 8.08 µg/mL (≈ 28.4 µM) | 100% | 7.5 µg/mL (≈ 26.4 µM) | 0.88 |  |  |  |  |  |
| O=[N+]([O-])c1ccc(OC(Cn2ccnc2)c2ccccc2)c(F)c1 (stereo unspecified) |  |  | 2.76 µg/mL (≈ 8.43 µM) | 94.6% | 21.2 µg/mL (≈ 64.9 µM) | 7.69 |  |  |  |  |  |
| CC(CCn1ccnc1)Oc1ccccc1[N+](=O)[O-] (stereo unspecified) |  |  | 8.43 µg/mL (≈ 32.3 µM) | 100% | > 100 µg/mL | >11.86 |  |  |  |  |  |
| O=[N+]([O-])c1ccccc1OC(Cn1ccnc1)c1ccccc1 (stereo unspecified) |  |  | 2.25 µg/mL (≈ 7.27 µM) | 97.5% | 25.1 µg/mL (≈ 81.3 µM) | 11.17 |  |  |  |  |  |
| C[C@@H](Cn1ccnc1)[C@@H](Oc1ccc(C(F)(F)F)cc1)c1ccccc1 (relative stereo) |  |  | 1.85 µg/mL (≈ 5.13 µM) | 100% | 21.7 µg/mL (≈ 60.3 µM) | 11.75 |  |  |  |  |  |
| FC(F)(F)c1ccc(OC(COc2ccccc2)Cn2ccnc2)cc1 (stereo unspecified) |  |  | 0.56 µg/mL (≈ 1.55 µM) | 100% | 17.9 µg/mL (≈ 49.3 µM) | 31.89 |  |  | 58% |  |  |
| O=[N+]([O-])c1ccc(OC(COc2ccccc2)Cn2ccnc2)c(F)c1 (stereo unspecified) |  |  | 5.13 µg/mL (≈ 14.4 µM) | 98.2% | 29.6 µg/mL (≈ 82.8 µM) | 5.76 |  |  |  |  |  |
| O=[N+]([O-])c1ccccc1OC(CCn1ccnc1)c1ccccc1 (stereo unspecified) |  |  | 0.48 µg/mL (≈ 1.48 µM) | 100% | 18 µg/mL (≈ 55.5 µM) |  |  |  | 52% |  |  |
| O=[N+]([O-])c1ccc(OC(CCn2ccnc2)c2ccccc2)cc1 (stereo unspecified) |  |  | 3.82 µg/mL (≈ 11.8 µM) | 99% | 25.1 µg/mL (≈ 77.6 µM) | 6.57 |  |  |  |  |  |
| CC(CCn1ccnc1)Oc1ccc([N+](=O)[O-])cc1F (stereo unspecified) |  |  |  | 100% | 15 µg/mL (≈ 53.7 µM) |  |  | Not Active |  |  |  |
